Assay [1] is described as follows: Inhibition of alpha-glucosidase using para-nitrophenyl substrate.
A short description of assay [2]: Inhibition of alpha-glucosidase at 200 uM using para-nitrophenyl substrate.
Assay [3] in a line: Inhibition of beta-glucosidase using salicin substrate. The essentials: (§1)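 β-Glucosidase added to 1 mL mix of inhibitor, 5.0 mM salicin, 0.1 M NaAc-HAc pH 5.0, then reacted 10 min at 40 °C. Stopped with DNS reagent and developed 5 min in boiling water. Reducing sugar read at 540 nm against a glucose standard. Triplicates at five concentrations bracketing an estimated IC50. Maximum inhibition recorded at the top concentration tested (400 or 200 μM).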

A short description of assay [4]: Inhibition of Aspergillus oryzae Beta-galactosidase at 400 uM. The essentials:
(§2)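 β-Galactosidase from Aspergillus oryzae (9.4 unit/mg solid) assayed by a modified literature method. Values are means of ≥3 determinations. NA means <20% inhibition at 400 μM. Maximum inhibition recorded at the top concentration tested (400 or 200 μM).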

Assay [5] can be described thus: Inhibition of beta-glucosidase at 400 uM using salicin substrate. The essentials:
as §1

Assay [6] is described as follows: Effect on secondary structure of alpha-glucosidase assessed as beta-sheet content at 0.5 uM at circular dichroism method. The essentials: (§3)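 Yeast α-glucosidase secondary structure measured by far-UV CD (186-240 nm), protein 0.53-0.66 mg/mL, 0.1 cm quartz cuvette, 5 accumulations per spectrum. Spectra recorded after exposure to inhibitor and compared with enzyme alone. α-helix, β-sheet, β-turn and random fractions estimated by secondary-structure deconvolution.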

Assay [7] in a line: Effect on secondary structure of alpha-glucosidase assessed as beta-sheet content at 0.3 uM at circular dichroism method. In outline: as §3
Assay [8] is described as follows: Effect on secondary structure of alpha-glucosidase assessed as alpha-helix content at 0.5 uM bt circular dichroism method. The essentials: as §3
Assay [9] in a line: Effect on secondary structure of alpha-glucosidase assessed as random content at 0.3 uM at circular dichroism method. The essentials:
as §3

A short description of assay [10]: Effect on secondary structure of alpha-glucosidase assessed as beta-turn content at 0.3 uM at circular dichroism method. The essentials: as §3
Assay [11] in a line: Effect on secondary structure of alpha-glucosidase assessed as alpha-helix content at 0.3 uM at circular dichroism method. In outline: as §3
The nature of assay [12]: Effect on secondary structure of alpha-glucosidase assessed as beta-turn content at 0.5 uM at circular dichroism method. The essentials: as §3
Assay [13] can be described thus: Inhibition of Aspergillus oryzae Beta-galactosidase. The essentials: as §2
Assay [14] in a line: Effect on secondary structure of alpha-glucosidase assessed as random content at 0.5 uM at circular dichroism method. The essentials:
as §3

Assay [15] can be described thus: Inhibition of alpha-glucosidase using para-nitrophenyl substrate by dose responsive study.
The nature of assay [16]: Inhibition of beta-glucosidase at 200 uM using salicin substrate. In outline:
as §1

A short description of assay [17]: Slow binding inhibition of alpha-glucosidase compound administered 1 hr at 37 degC before initiation of enzyme reaction using para-nitrophenyl substrate. The essentials:
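Yeast α-glucosidase preincubated with inhibitor at 37 °C for 1 h before the reaction is started with PNP glycoside substrate.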

Assay [18] can be described thus: Noncompetitive inhibition of alpha-glucosidase by Lineweaver-Burk plot. In outline: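 Yeast α-glucosidase (50 μL, 10 U/mL) preincubated with inhibitor at 37 °C for 1 h, then PNP glycoside substrate added at varying concentrations. Rate of PNP hydrolysis read at several inhibitor concentrations. Mode assigned from Lineweaver-Burk (1/rate vs 1/[substrate]) double-reciprocal plots. Ki taken from Dixon plot and averaged over the inhibitor concentrations.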

The nature of assay [19]: Inhibition of Aspergillus oryzae Beta-galactosidase at 200 uM. In outline: as §2
A short description of assay [20]: Inhibition of alpha-glucosidase compound administered simultaneously with para-nitrophenyl substrate. The essentials: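 Yeast α-glucosidase assay with PNP glycoside substrate, inhibitor and substrate added together with no preincubation.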

Active and inactive are the calls of the source. The calls are words filed in the database; no cut-off is given here.

We go through 16 compounds from ChEMBL document CHEMBL1629531, “Hydroxycoumarin derivatives: novel and potent α-glucosidase inhibitors” (J Med Chem, 2010).

Take `COc1ccc2c(OC)cc(=O)oc2c1`: the half-maximal inhibitory concentration (IC50) in [1] is > 100 µM.
In the case of `Cc1ccc2oc(=O)cc(O)c2c1`, the inhibition in assay [2] is < 20%.
Compound `OC[C@H]1NC[C@H](O)[C@@H](O)[C@@H]1O` [DUVOGLUSTAT] showed an IC50 in assay [1] of 35.5 µM.
Take `COc1ccc2c(OC)cc(=O)oc2c1C`: in assay [2], the inhibition was < 20%.
Regarding `Cc1cc(=O)oc2c(O)c(O)ccc12` [4-METHYLDAPHNETIN], in assay [1], half-maximal inhibition (IC50) required 52.7 µM.
On to `Cc1cc(=O)oc2cc(O)ccc12` [HYMECROMONE], for which inhibition in assay [1] was half-maximal at 56.2 µM (IC50).
Take `O=c1cc(O)c2ccc(O)cc2o1`: the IC50 is > 400 µM in assay [3] (read-out: IC50), 38.9 µM in assay [1] and “Not Active” in assay [13]. For the same compound, the values for the inhibition in assay [4] and in assay [5] were 0% and 36.7%, respectively. Also, the Activity is 7.4% in assay [6]; 5.3% in assay [7]; 37.1% in assay [8]; 29.4% in assay [9]; 18% in [10]; 47.1% in [11]. For the same compound, the Activity in assay [12] is 21.4%; in assay [14], 34.1%.
`O=c1ccc2cc(O)c(O)cc2o1`: the inhibition in [2] was < 20%.
In [1], `COc1ccc2c(O)cc(=O)oc2c1` displayed a concentration for half-maximal inhibition (IC50) of 96.1 µM.
In the case of `Cc1c(O)ccc2c(O)cc(=O)oc12`, the 50% inhibitory concentration (IC50) in assay [3] (read-out: IC50) was 87.6 µM; in assay [1], 50.5 µM; in assay [13], “Not Active”. Moreover, in [4], the inhibition came to 0%.
In assay [1], `Cc1cc(=O)oc2cc(O)c(O)cc12` [4-METHYLESCULETIN] registered an IC50 of 94.2 µM.
With `O=c1oc2cc(O)ccc2c(O)c1-c1c(O)ccc(O)c1-c1c(O)c2ccc(O)cc2oc1=O`, the inhibition result in [15] was “Dose-dependent effect”; in assay [16] it was 23%; in [19] it was 2%. Moreover, the inhibition entry in assay [17] was “Active”. Besides, the IC50 was > 200 µM in [3] (read-out: IC50), 0.86 µM in [1], 88.4 µM in assay [20] and > 200 µM in [13] (read-out: IC50). Also, the Activity in assay [6] was 30%; in assay [7], 23.8%; in [8], 32.7%; in [9], 29.4%; in assay [10] it was 13.4%; in assay [11], 33.4%. Besides, the values for the Activity in [12] and in assay [14] were 9.2% and 28.1%, respectively. The compound also came in with an inhibition constant Ki in assay [18] of 0.587 µM.
In turn, `O=c1c(-c2ccc(O)cc2)coc2cc(O)cc(O)c12` [GENISTEIN] gave a half-inhibitory concentration (IC50) in assay [1] of 12.4 µM.
Regarding `O=c1oc2ccccc2cc1O` [3-HYDROXYCOUMARIN], the IC50 entry is “Not Active” in [3], 35.3 µM in [1] and “Not Active” in [13]. The inhibition in assay [4] was 0%.
On to `O=c1ccc2cc(O)ccc2o1`, for which, in [2], the inhibition was < 20%.
As to `Cc1cc(=O)oc2cc(O)cc(O)c12` [5,7-DIHYDROXY-4-METHYLCOUMARIN], the IC50 is 45.4 µM in assay [3] (read-out: IC50), 64.6 µM in assay [1] and > 200 µM in [13] (read-out: IC50). The inhibition in assay [4] was 53.9%.
